About 460 (18%) of roughly 2,500 compounds were called active. Not all results are given here. Values without a mark were called inactive.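 How the source made its calls: active means mean activation above a cutoff of low control average plus 3 SD from the earlier screen (cut at about 12% in these data); inactive means the rest.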

A short description of this experiment: compound fluorescence interference without thin filaments, confirmation, artefact control for cardiac RTF calcium sensitizer project, biochemical (AID 504382). Particulars: IANBD fluorescence interference counterscreen, buffer, EC20 Ca2+; at 7.2 µM; stronger effect = higher value; scaled: EC20 calcium 0, EC100 calcium 100. Summed up:
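Medium: MOPS buffer, 190 mM, with KCl, MgCl2, EGTA, NTA, DTT, pH 7.20; Dosing: one dose of 7.2 µM, 0.7% DMSO; Probe or stimulus: calcium at EC20 level, 0.472 mM final; Incubation: 15 min, 25 °C; Evaluation: compound fluorescence interference relative to control well signal range; Signal: fluorescence, 480/540 nm.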
For the compound `N#C/C(=C/c1ccc(N2CCOCC2)o1)C(=O)N1CCOCC1`, the fluorescence artifact activation was 0.41%.
As for `O=C(NC1CCCCC1)c1cccc2c1C(=O)c1ccc(N3CCCC3)cc1S2(=O)=O`, the figure is 23.8% (active); as for `O=[N+]([O-])c1cc(-c2ccn[nH]2)ccc1Cl`, -0.08%.
The figure for `CCN1/C(=C/C=C2/SC(=Nc3cccc4ncccc34)N(C)C2=O)Sc2ccccc21` is 11.5%; for `Cn1c(=O)c2c(nc(NCCNC(=O)c3ccco3)n2Cc2ccccc2Cl)n(C)c1=O` it is 0.11%; for `CC(C)OC(=O)CC(=O)CSc1nc(-c2ccc(F)cc2)cc(-c2ccccc2)c1C#N` it is 17.5% (active).
The figure for `CCOc1ccc(-c2nc3scc(-c4cccs4)c3c(=O)[nH]2)cc1` is 15.2% (active).
`NS(=O)(=O)c1ccc(-c2ccc(/C=C3\SC(=S)N(C4CCS(=O)(=O)C4)C3=O)o2)cc1` (stereo not given): the fluorescence artifact activation is 3.08%.
As for `Cn1ncc(N=Cc2c(O)ccc3ccccc23)c1C(=O)Nc1cccc(Cl)c1`, the figure is 0.09%; as for `CCn1nc(-c2ccccc2)c2nc3ccccc3nc21`, 4.1%.
As for `CCCCNC(=O)COC(=O)c1c2c(nc3ccccc13)/C(=C\c1cccs1)CC2`, the figure is 1.6%.
As for `CCOC(=O)C(=O)Nc1nnc(COc2ccccc2)s1`, the figure is -0.01%.
On to `O=C(CSCc1c(F)cccc1Cl)Nc1ccccc1C(=O)N1CCOCC1`, for which the fluorescence artifact activation is 2.06%.
As for `O=C(CNCc1cccs1)Nc1ccc(S(=O)(=O)N2CCCCC2)cc1`, the figure is 15.8% (active); as for `O=C(Cn1c2[n+](c3ccc(C(F)(F)F)cc31)CCCCC2)Nc1ccccc1`, 0.33%; as for `CC(=O)Nc1ccccc1`, -0.1%.
As for `CCc1ccc(C(C)NC(=O)c2ncn[nH]2)cc1` (stereo not given), the figure is 2.22%; as for `Cc1c(C)[n+](=O)c(-c2ccc(Br)cc2)c(C)n1[O-]`, 412% (active).
Turning to `N#C/C(=C\c1ccc(N2CCCCC2)o1)C(=O)Nc1cccc(Br)c1`, the fluorescence artifact activation is 1.73%.
Take `CC1=Nc2ccccc2/C1=C/c1nc(-c2ccc(C)s2)oc1O`: the fluorescence artifact activation is 0.4%.
As for `N#C/C(=C\c1ccc(N2CCOCC2)o1)C(=O)NCCc1ccccc1`, the figure is 20.6% (active); as for `Cc1cc([N+](=O)[O-])nn1CC(=O)Nc1c(C)n(C)n(-c2ccccc2)c1=O`, 3.39%; as for `CCCCOC(=O)Nc1nnc(C(C)C)s1`, 148% (active).
As for `Cc1ccccc1NC(=S)Nc1ccc(Br)cc1`, the figure is -0.08%; as for `N#C/C(=C\c1ccc(N2CCOCC2)o1)C(=O)NCC1CCCO1` (stereo not given), -0.1%.
In the case of `COc1ccccc1/C=C/C=C1\Oc2c(ccc(O)c2CN2CCN(CCO)CC2)C1=O`, the fluorescence artifact activation is 11.9% (active).
As to `CCOC(=O)c1c(C(C)(C)C)oc2ccc(OCC#N)cc12`, the fluorescence artifact activation was 0.48%.
With `O=C(c1ccccc1)c1ccccc1C(=O)c1ccccc1`, the fluorescence artifact activation was 0.23%.
The figure for `Cc1ccc(O)c(C(=O)c2cc(C#N)c(=O)n(-c3nccs3)c2)c1` is 0.06%; for `COc1ccc(/C=N/N=C2/CC(C)(C)Cc3n[nH]c(=O)cc32)cc1` it is 357% (active).
Consider `O=C(COc1ccc(Cl)cc1[N+](=O)[O-])N1CCCCCC1`, for which the fluorescence artifact activation was 0.34%.
`CC1(OC(=O)CCc2ccccc2)C(=O)C=C2C=C(c3ccc(C#N)cc3)N(C3CCCC3)C=C2C1=O` (stereo not given): the fluorescence artifact activation was -0.06%.
`Cc1ccc(S(=O)(=O)NCCCCCC(=O)Nc2ccccc2C)cc1`: the fluorescence artifact activation was 8.11%.
On to `COc1ccc(C)cc1Nc1n[n+](-c2ccccc2)c(-c2cc([N+](=O)[O-])cc(OC)c2O)s1`, for which the fluorescence artifact activation is -0.11%.
As for `COc1ccc(NC(=O)CCN2CC(C)OC(C)C2)c(OC)c1` (stereo not given), the figure is 0.05%.
The figure for `Clc1ccc(-n2cc(-c3ccc(Br)cc3)[n+]3c2CCCCC3)cc1` is -0.05%.
Take `CCC(CC)c1nc(C#N)c(NC(C)c2ccccc2)o1` (stereo not given): the fluorescence artifact activation was 0%.
On to `CCCOc1ccc(Cn2c(=O)oc3ccc(C)cc32)cc1OC`, for which the fluorescence artifact activation was 6.44%.
As for `COCCN(C(=S)Nc1cccc(OC)c1)C1CCN(C(C)=O)CC1`, the fluorescence artifact activation is 0.16%.
Take `CC(=O)c1cc(NC(=O)c2ccc(Cl)cc2)c(=O)oc1/C=C/N(C)C`: the fluorescence artifact activation was 0.02%.
For `CCOC(=O)C1CCCN(C2=NC(=O)/C(=C/c3ccc(O)c(OC)c3)S2)C1` (stereo not given), the fluorescence artifact activation is 0.04%.
Turning to `CN(C(=O)C1CCC1C(=O)O)c1nc(-c2ccc(Cl)s2)cs1` (stereo not given), the fluorescence artifact activation was 21.3% (active).
Take `O=C1CC(c2cccc(Oc3ccccc3)c2)NC(=O)N1` (stereo not given): the fluorescence artifact activation was 0.02%.
For `CCOC(=O)C1=C(C)N(CCCCCC(=O)O)C(=O)NC1c1ccccc1Cl` (stereo not given), the fluorescence artifact activation was 0.06%.
As for `O=C(Nc1ccc(F)cc1)OCCN1CCN(Cc2ccccc2)CCC1=O`, the figure is -0.08%; as for `CCN(CC)S(=O)(=O)c1ccc2[nH]c(=O)[nH]c2c1`, 0.38%.
For the compound `COc1cccc(/C=C/C(=C2\C(=O)N(c3ccccc3)N=C2C)c2ccc(Br)cc2)c1OC`, the fluorescence artifact activation was 0.1%.
As for `Nc1nc(SCC(=O)Nc2ccc(Cl)cc2)[nH]c(=O)c1-c1ccccc1`, the figure is 0.2%.
As to `O=C(NCc1ccc(OC(F)(F)F)cc1)c1cccc2c1C(=O)c1ccc(N3CCCCC3)cc1S2(=O)=O`, the fluorescence artifact activation was 0.89%.
As for `CCCCN=C1N/C(=C\c2ccco2)C(=O)N1c1ccccc1`, the figure is 78.2% (active); as for `Cc1ccc(S(=O)(=O)N2CCOCC2)cc1NC(=O)CSc1nccn1C`, 0.07%.
The figure for `O=c1[nH]ncc2c3ccccc3n(Cc3cccc(Cl)c3)c12` is -0.06%.
Consider `Cn1nnnc1SCCOc1ccc(C#N)cc1`, for which the fluorescence artifact activation was -0.03%.
Take `CN1C(=O)/C(=C\C=C2/CCCN2C)N(C)C1=S`: the fluorescence artifact activation was 56.9% (active).
`COc1cc([N+](=O)[O-])ccc1NC(=O)COC(=O)c1n[nH]c2ccccc12`: the fluorescence artifact activation is 0.03%.
With `Cn1c(CN2CCCC2)nc2cc(NC(=O)COc3ccc([N+](=O)[O-])cc3)ccc21`, the fluorescence artifact activation is 0.82%.
As for `CCN(C(=O)c1cnc(NC(C)C)cc1C(F)(F)F)c1ccc(Cl)cc1`, the figure is -0.05%.
The figure for `NC(=S)Nc1c(Cl)cccc1Cl` is -0.03%; for `Cc1ccc(N2C(=O)[C@@H]3[C@H](C2=O)C2CCCN2[C@@H]3C(=O)c2ccccc2)cc1` (stereo not given in full) it is 65.3% (active); for `COc1ccc(C(Nc2ccc(S(=O)(=O)NCC3CCCO3)cc2)C(=O)NC(C)(C)C)cc1OC` (stereo not given) it is 0.01%.
On to `CCc1cc(C(=O)Nc2ccc(OC)nc2)sc1C`, for which the fluorescence artifact activation is -0.03%.
The figure for `O=C(O)c1ccc2c(c1)S(=O)(=O)c1ccccc1C2=O` is 0.03%; for `N#Cc1c(NCCCO)nc(-c2ccccc2)c2c1CCCC2` it is 4.04%; for `COc1ccc(-c2noc(CCC(=O)NCCc3ccccc3)n2)cc1` it is 0.2%.
The figure for `CN1CC=C2C(C#N)=C(N)C(C#N)(C#N)C(c3ccsc3)C2C1` (stereo not given) is 0.22%.
As to `O=C(CSc1nncc2ccccc12)Nc1ccc(F)cc1`, the fluorescence artifact activation is 51.6% (active).
For `O=C(NCc1cccc(C(F)(F)F)c1)c1cccc2c1C(=O)c1ccc(N3CCC(Cc4ccccc4)CC3)cc1S2(=O)=O`, the fluorescence artifact activation is 0.26%.
As for `O=C(c1ccccc1)c1ccc(O)cc1O`, the figure is 24.9% (active).
The figure for `CCCn1c(=N)n(CC(O)c2ccco2)c2ccccc21` (stereo not given) is 0.03%.
The figure for `Cn1cccc1/C=C1\SC(=S)N(CC(=O)O)C1=O` is 3.44%.
Take `O=[N+]([O-])c1ccc(N/N=C\c2ccccc2OCc2ccccc2)cc1`: the fluorescence artifact activation was 5.45%.
The figure for `O=C(CCC1CCCN(C(=O)C2=CCCC2)C1)N1CCN(c2ccccn2)CC1` (stereo not given) is -0.04%; for `CCOP(=O)(OCC)/C(=N/OC(=O)c1ccc(OC)cc1)C(N)=O` it is 0.15%.
For `O=c1[nH]c2c(s1)C=Nc1ccccc1N2`, the fluorescence artifact activation is 0.01%.
As for `O=C(NCCc1ccccc1)C1CCN(c2ncccn2)CC1`, the figure is 0.16%; as for `Cc1ncoc1C(=O)N1CCc2c([nH]c3ccccc23)C1C(C)(C)C` (stereo not given), 0.21%; as for `COCCOC(=O)/C(=C/c1ccc(OC(=O)c2ccccc2)cc1)C(C)=O`, 4.54%.
As for `O=C(Nc1ccc(Cl)cn1)C1COc2ccccc2O1` (stereo not given), the fluorescence artifact activation was 14.7% (active).
As to `COc1ccccc1N1CCN(C(=O)CCC(=O)O)CC1`, the fluorescence artifact activation is 0.1%.
The figure for `O=C(O)CN1C(=O)/C(=C\c2cn(CC(=O)N3CCOCC3)c3ccccc23)SC1=S` is 4.83%; for `CCc1ccc[n+](-c2[nH]c(=O)sc2/C=N/NC([S-])=Nc2ccccc2)c1` it is 19.1% (active); for `COc1cc(NC(=O)C2CCCCN2)ccc1OCC(C)C` (stereo not given) it is 2.06%.
As for `O=C(Nc1ccc(F)cc1F)c1ccc(COc2c(F)c(F)cc(F)c2F)o1`, the figure is -0.01%; as for `CCc1cc(=O)n2c([nH]c3ccccc32)c1C#N`, 0.24%.
The figure for `CCN(CC)C(=O)C1CCC(CNS(=O)(=O)c2cccc3cccnc23)CC1` (stereo not given) is -0.02%; for `COC(=O)C1CCN(C(=O)CN2C(=O)c3ccccc3S2(=O)=O)CC1` it is 818% (active).
As for `COc1ccc(N2CCN(S(=O)(=O)Cc3ccccc3)CC2)cc1`, the fluorescence artifact activation was 0.08%.
With `O=C(COC(=O)C1CCC1)NCc1ccccc1`, the fluorescence artifact activation is 82.9% (active).
For `Cc1ccc(S(=O)(=O)c2c(N)n(Cc3ccco3)c3nc4ccccc4nc23)cc1`, the fluorescence artifact activation is 0.24%.
The figure for `CC1(C)CC(=O)c2sc(NC(=O)Cc3cccs3)nc2C1` is 0.43%.
As for `CC(C)(C)OC(=O)[C@H](Cc1ccccc1)NC(=O)c1nc[nH]c1C(=O)NCc1ccccc1`, the figure is 4.14%.
Turning to `O=S(=O)(c1ccc(NC(=S)Nc2ccccc2)cc1)N1CCOCC1`, the fluorescence artifact activation is 0.1%.
Regarding `COc1cc(/C=C(\C#N)c2nc3ccccc3o2)ccc1O`, the fluorescence artifact activation was 0.62%.
Take `Cc1ccc(/C=C2/NC(=O)N(Cc3ccccc3F)C2=O)s1`: the fluorescence artifact activation was 0.1%.
Regarding `COCCn1c(=O)c2ccccc2c2ccccc2c1=O`, the fluorescence artifact activation is 17.2% (active).

Source of the values: PubChem BioAssay AID504382 (The Scripps Research Institute Molecular Screening Center, 2011).
